Laboratory results published in ChEMBL document CHEMBL1275417, “Biological activities of novel gyrase inhibitors of the aminocoumarin class” (Antimicrob Agents Chemother, 2008).
In brackets after ≈: the same amount, converted by molar mass. Activity calls are given as the source filed them. The rule behind the calls is not given here.

What was measured:
DNA gyrase subunit B = DNA gyrase subunit B (Escherichia coli, UniProt P0AES6); test: Inhibition of Escherichia coli JM109 DNA gyrase subunit B assessed as ATP hydrolysis by ATPase assay
[1] = target: DNA gyrase subunit A (Escherichia coli K-12) (UniProt P0AES4); test: Inhibition of Escherichia coli K-12 DNA gyrase A expressed in Escherichia coli DC2 assessed as compound concentration required for => 4-fold induction of luxCDABE operon by reported gene assay
Procedure, shortened: (§1)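 E. coli DC2 carrying a gyrA or sulA promoter–luxCDABE (Photorhabdus) fusion plasmid. Grown overnight at 37°C in LB with 2 μg/ml tetracycline, then diluted 1:100 in LB without tetracycline and precultured 1.5 h at 37°C. Compounds were added from DMSO stocks to 1% final DMSO and incubated 5 h at 37°C. Bioluminescence was divided by A595, and induction factor is the treated/untreated ratio. The value is the lowest test concentration giving ≥4-fold induction.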

[2] = target: T1, Cell division inhibitor SulA (Escherichia coli K-12) (UniProt P0AFZ5); test: Inhibition of Escherichia coli K-12 DNA sulA expressed in Escherichia coli DC2 assessed as compound concentration required for => 4-fold induction of luxCDABE operon by reported gene assay; procedure, shortened: as §1
T1 sequence (whole entry): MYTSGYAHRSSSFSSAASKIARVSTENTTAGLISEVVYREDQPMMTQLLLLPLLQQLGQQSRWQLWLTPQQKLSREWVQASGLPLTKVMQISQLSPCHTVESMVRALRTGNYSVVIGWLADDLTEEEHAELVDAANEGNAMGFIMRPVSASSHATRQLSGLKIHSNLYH

Staphylococcus aureus [3] = test: Antibacterial activity against Staphylococcus aureus ATCC 29213 by broth microdilution method; assay type: functional
Staphylococcus aureus [4] = test: Antibacterial activity against Staphylococcus aureus ATCC 43300 by broth microdilution method; assay type: functional
Staphylococcus aureus [5] = test: Antibacterial activity against Staphylococcus aureus 80CR5 by broth microdilution method; assay type: functional
Streptococcus pneumoniae [6] = test: Antibacterial activity against Streptococcus pneumoniae ATCC 49619 by broth microdilution method; assay type: functional
Streptococcus pneumoniae [7] = test: Antibacterial activity against Streptococcus pneumoniae SL336-T by broth microdilution method; assay type: functional
Streptococcus pneumoniae [8] = test: Antibacterial activity against Streptococcus pneumoniae TUPELO by broth microdilution method; assay type: functional
Enterococcus faecalis = test: Antibacterial activity against Enterococcus faecalis ATCC 29212 by broth microdilution method; assay type: functional
Enterococcus faecium = test: Antibacterial activity against Enterococcus faecium ATCC 19434 by broth microdilution method; assay type: functional
Escherichia coli [9] = test: Antibacterial activity against Escherichia coli ATCC 25922 by broth microdilution method; assay type: functional
Escherichia coli [10] = test: Antibacterial activity against Escherichia coli UB1005 by broth microdilution method; assay type: functional
Escherichia coli [11] = test: Antibacterial activity against Escherichia coli DC2 by broth microdilution method; assay type: functional
Klebsiella pneumoniae = test: Antibacterial activity against Klebsiella pneumoniae ATCC 27736 by broth microdilution method; assay type: functional
Pseudomonas aeruginosa [12] = test: Antibacterial activity against Pseudomonas aeruginosa ATCC 27853 by broth microdilution method; assay type: functional
Pseudomonas aeruginosa [13] = test: Antibacterial activity against Pseudomonas aeruginosa K799/WT by broth microdilution method; assay type: functional
Pseudomonas aeruginosa [14] = test: Antibacterial activity against Pseudomonas aeruginosa K799/61 by broth microdilution method; assay type: functional
[15] = target: DNA gyrase (Escherichia coli); test: Inhibition of Escherichia coli JM109 DNA gyrase assessed as DNA triple helix formation by supercoiling assay

Chain of DNA gyrase subunit A (Escherichia coli K-12) (P0AES4 whole entry, the tested form may be a part): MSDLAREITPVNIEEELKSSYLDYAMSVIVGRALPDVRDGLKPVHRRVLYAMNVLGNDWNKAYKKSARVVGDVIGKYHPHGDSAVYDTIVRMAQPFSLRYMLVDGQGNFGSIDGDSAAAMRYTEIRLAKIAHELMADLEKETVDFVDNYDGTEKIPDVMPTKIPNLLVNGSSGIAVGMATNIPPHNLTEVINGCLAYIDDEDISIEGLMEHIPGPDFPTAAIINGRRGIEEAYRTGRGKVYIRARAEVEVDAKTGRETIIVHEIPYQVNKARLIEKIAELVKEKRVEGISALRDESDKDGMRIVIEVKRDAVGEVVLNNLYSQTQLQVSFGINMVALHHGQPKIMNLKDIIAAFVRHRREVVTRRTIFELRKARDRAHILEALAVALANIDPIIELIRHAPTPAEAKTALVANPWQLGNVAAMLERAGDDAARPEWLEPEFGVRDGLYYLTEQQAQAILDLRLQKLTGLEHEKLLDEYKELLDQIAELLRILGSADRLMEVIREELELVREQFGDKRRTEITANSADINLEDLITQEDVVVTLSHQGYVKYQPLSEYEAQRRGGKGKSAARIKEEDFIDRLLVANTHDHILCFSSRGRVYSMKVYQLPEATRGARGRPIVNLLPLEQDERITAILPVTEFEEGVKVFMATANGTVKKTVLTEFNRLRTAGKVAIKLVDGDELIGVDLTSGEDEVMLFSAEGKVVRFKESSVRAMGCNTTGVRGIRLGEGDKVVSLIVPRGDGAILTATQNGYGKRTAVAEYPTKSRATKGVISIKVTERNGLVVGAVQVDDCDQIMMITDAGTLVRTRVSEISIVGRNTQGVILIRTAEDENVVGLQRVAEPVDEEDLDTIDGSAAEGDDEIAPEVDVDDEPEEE

| SMILES | IC50 (DNA gyrase subunit B) [nM] | Activity [1] | Activity [2] | IC50 [15] [nM] | also measured |
| --- | --- | --- | --- | --- | --- |
| CO[C@@H]1[C@@H](OC(=O)c2ccc(C)[nH]2)[C@@H](O)[C@H](Oc2ccc3c(O)c(NC(=O)c4ccc(O)c(NC(=O)C(C)C)c4)c(=O)oc3c2Cl)OC1(C)C | 73 | 3.1 µM | 3.1 µM | 41 | MIC (Staphylococcus aureus [3]): 2 µg/mL (≈ 2.8 µM); MIC (Staphylococcus aureus [4]): 4 µg/mL (≈ 5.6 µM); MIC (Staphylococcus aureus [5]): > 32 µg/mL; MIC (Streptococcus pneumoniae [6]): 4 µg/mL (≈ 5.6 µM); MIC (Streptococcus pneumoniae [7]): 8 µg/mL (≈ 11.2 µM); MIC (Streptococcus pneumoniae [8]): 16 µg/mL (≈ 22.4 µM); MIC (Enterococcus faecalis): 32 µg/mL (≈ 44.8 µM); MIC (Enterococcus faecium): > 32 µg/mL; MIC (Escherichia coli [9]): > 32 µg/mL; MIC (Escherichia coli [10]): > 32 µg/mL; MIC (Escherichia coli [11]): 16 µg/mL (≈ 22.4 µM); MIC (Klebsiella pneumoniae): > 32 µg/mL; MIC (Pseudomonas aeruginosa [12]): > 32 µg/mL; MIC (Pseudomonas aeruginosa [13]): > 32 µg/mL; MIC (Pseudomonas aeruginosa [14]): 1 µg/mL (≈ 1.4 µM) |
| CO[C@@H]1[C@@H](OC(=O)c2ccc(C)[nH]2)[C@@H](O)[C@H](Oc2ccc3c(O)c(NC(=O)c4ccccc4)c(=O)oc3c2C)OC1(C)C | 131 | 6.3 µM | 6.3 µM | – | – |
| CO[C@@H]1[C@@H](O)[C@@H](OC(=O)c2ccc(C)[nH]2)[C@H](Oc2ccc3c(O)c(NC(=O)c4ccc(SC)cc4)c(=O)oc3c2Cl)OC1(C)C | 280 | inactive | 12.5 µM | – | – |
| CO[C@@H]1[C@@H](O)[C@@H](O)[C@H](Oc2ccc3c(O)c(NC(=O)c4ccccc4)c(=O)oc3c2C)OC1(C)C | > 10000 | inactive | inactive | – | – |
| CCCc1cc(C(=O)Nc2c(O)c3ccc(O[C@@H]4OC(C)(C)[C@H](OC)[C@@H](O)[C@H]4O)c(C)c3oc2=O)ccc1O | > 10000 | 3.1 µM | inactive | – | – |
| CO[C@@H]1[C@@H](O)[C@@H](OC(=O)c2ccc(C)[nH]2)[C@H](Oc2ccc3c(O)c(NC(=O)/C=C/c4ccccc4)c(=O)oc3c2Cl)OC1(C)C | 598 | > 100 µM | inactive | 1200 | – |
| CO[C@@H]1[C@@H](O)[C@@H](OC(=O)c2ccc(C)[nH]2)[C@H](Oc2ccc3c(O)c(NC(=O)c4ccc(N)c(C)c4)c(=O)oc3c2C)OC1(C)C | 784 | > 100 µM | 100 µM | 190 | – |
| CO[C@@H]1[C@@H](O)[C@@H](OC(=O)c2ccc(C)[nH]2)[C@H](Oc2ccc3c(O)c(NC(=O)c4cc(C)c(O)c(C)c4)c(=O)oc3c2Cl)OC1(C)C | 376 | 100 µM | 100 µM | 320 | – |
| CO[C@@H]1[C@@H](O)[C@@H](OC(=O)c2ccc(C)[nH]2)[C@H](Oc2ccc3c(O)c(NC(=O)c4ccccc4)c(=O)oc3c2Cl)OC1(C)C | 297 | > 100 µM | 50 µM | 110 | – |
| CCCc1cc(C(=O)Nc2c(O)c3ccc(O[C@@H]4OC(C)(C)[C@H](OC)[C@@H](O)[C@H]4OC(=O)c4ccc(C)[nH]4)c(C)c3oc2=O)ccc1O | 758 | 25 µM | 100 µM | 140 | – |
| CO[C@@H]1[C@@H](O)[C@@H](O)[C@H](Oc2ccc3c(O)c(NC(=O)c4cc(C)c(O)c(C)c4)c(=O)oc3c2C)OC1(C)C | > 10000 | inactive | inactive | – | – |
| COc1cc(C(=O)Nc2c(O)c3ccc(O[C@@H]4OC(C)(C)[C@H](OC)[C@@H](O)[C@H]4O)c(C)c3oc2=O)ccc1O | > 10000 | inactive | inactive | – | – |
| CO[C@@H]1[C@@H](OC(=O)c2ccc(C)[nH]2)[C@@H](O)[C@H](Oc2ccc3c(O)c(NC(=O)c4ccc(O)c(CC=C(C)C)c4)c(=O)oc3c2Cl)OC1(C)C [CHLOROBIOCIN] | – | 1.6 µM | < 1 µM | – | MIC (Staphylococcus aureus [3]): ≤ 0.06 µg/mL; MIC (Staphylococcus aureus [4]): ≤ 0.06 µg/mL; MIC (Staphylococcus aureus [5]): 4 µg/mL (≈ 5.74 µM); MIC (Streptococcus pneumoniae [6]): 0.25 µg/mL (≈ 0.359 µM); MIC (Streptococcus pneumoniae [7]): 1 µg/mL (≈ 1.43 µM); MIC (Streptococcus pneumoniae [8]): 1 µg/mL (≈ 1.43 µM); MIC (Enterococcus faecalis): 4 µg/mL (≈ 5.74 µM); MIC (Enterococcus faecium): > 32 µg/mL; MIC (Escherichia coli [9]): 32 µg/mL (≈ 45.9 µM); MIC (Escherichia coli [10]): > 32 µg/mL; MIC (Escherichia coli [11]): 2 µg/mL (≈ 2.87 µM); MIC (Klebsiella pneumoniae): 16 µg/mL (≈ 23 µM); MIC (Pseudomonas aeruginosa [12]): 8 µg/mL (≈ 11.5 µM); MIC (Pseudomonas aeruginosa [13]): 16 µg/mL (≈ 23 µM); MIC (Pseudomonas aeruginosa [14]): ≤ 0.06 µg/mL |
| CO[C@@H]1[C@@H](OC(=O)c2ccc(C)[nH]2)[C@@H](O)[C@H](Oc2ccc3c(O)c(NC(=O)/C=C/c4ccc(O)c(Cl)c4)c(=O)oc3c2Cl)OC1(C)C | 137 | 25 µM | 25 µM | 32 | – |
| C=CCc1cc(C(=O)Nc2c(O)c3ccc(O[C@@H]4OC(C)(C)[C@H](OC)[C@@H](O)[C@H]4OC(=O)c4ccc(C)[nH]4)c(C)c3oc2=O)ccc1O | 2790 | inactive | 100 µM | 460 | – |
| COc1cc(C(=O)Nc2c(O)c3ccc(O[C@@H]4OC(C)(C)[C@H](OC)[C@@H](O)[C@H]4OC(=O)c4ccc(C)[nH]4)c(Cl)c3oc2=O)ccc1O | 891 | inactive | 100 µM | 460 | – |
| CO[C@@H]1[C@@H](OC(N)=O)[C@@H](O)[C@H](Oc2ccc3c(O)c(NC(=O)c4ccc(O)c(CC=C(C)C)c4)c(=O)oc3c2C)OC1(C)C [NOVOBIOCIN] | – | 3.1 µM | 6.3 µM | – | MIC (Staphylococcus aureus [3]): 0.25 µg/mL (≈ 0.408 µM); MIC (Staphylococcus aureus [4]): 0.25 µg/mL (≈ 0.408 µM); MIC (Staphylococcus aureus [5]): > 32 µg/mL; MIC (Streptococcus pneumoniae [6]): 1 µg/mL (≈ 1.63 µM); MIC (Streptococcus pneumoniae [7]): 2 µg/mL (≈ 3.26 µM); MIC (Streptococcus pneumoniae [8]): 2 µg/mL (≈ 3.26 µM); MIC (Enterococcus faecalis): > 32 µg/mL; MIC (Enterococcus faecium): > 32 µg/mL; MIC (Escherichia coli [9]): > 32 µg/mL; MIC (Escherichia coli [10]): > 32 µg/mL; MIC (Escherichia coli [11]): 4 µg/mL (≈ 6.53 µM); MIC (Klebsiella pneumoniae): > 32 µg/mL; MIC (Pseudomonas aeruginosa [12]): > 32 µg/mL; MIC (Pseudomonas aeruginosa [13]): > 32 µg/mL; MIC (Pseudomonas aeruginosa [14]): 1 µg/mL (≈ 1.63 µM) |
| CO[C@@H]1[C@@H](OC(=O)c2ccc(C)[nH]2)[C@@H](O)[C@H](Oc2ccc3c(O)c(NC(=O)c4ccccc4)c(=O)oc3c2)OC1(C)C | 219 | 50 µM | 50 µM | 50 | – |
| CO[C@@H]1[C@@H](OC(=O)c2ccc(C)[nH]2)[C@@H](O)[C@H](Oc2ccc3c(O)c(NC(=O)c4ccccc4)c(=O)oc3c2Cl)OC1(C)C | 72 | 3.1 µM | 3.1 µM | < 5 | – |
| CO[C@@H]1[C@@H](OC(=O)c2ccc(C)[nH]2)[C@@H](O)[C@H](Oc2ccc3c(O)c(NC(=O)/C=C/c4ccc(O)c(Cl)c4)c(=O)oc3c2)OC1(C)C | 276 | 50 µM | 50 µM | 280 | – |
| CO[C@@H]1[C@@H](O)[C@@H](O)[C@H](Oc2ccc3c(O)c(NC(=O)/C=C/c4ccccc4)c(=O)oc3c2C)OC1(C)C | > 10000 | inactive | inactive | – | – |
| CO[C@@H]1[C@@H](OC(=O)c2ccc(C)[nH]2)[C@@H](O)[C@H](Oc2ccc3c(O)c(NC(=O)/C=C/c4ccccc4)c(=O)oc3c2C)OC1(C)C | 106 | inactive | 50 µM | – | – |
| COc1cc(C(=O)Nc2c(O)c3ccc(O[C@@H]4OC(C)(C)[C@H](OC)[C@@H](OC(=O)c5ccc(C)[nH]5)[C@H]4O)cc3oc2=O)ccc1O | 185 | 25 µM | 25 µM | 75 | – |
